According to ChEMBL document CHEMBL1132483, “Fused bicyclic Gly-Asp beta-turn mimics with specific affinity for GPIIb-IIIa” (J Med Chem, 1999):
Each block holds one compound with its values, some of them ahead of it.

How the values were obtained:
[1] = organism: Homo sapiens; assay: Concentration required to reduce ADP-induced platelet aggregation in platelet rich plasma by 50%; type: functional
How it was run: (§1)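 Human platelet-rich plasma was incubated for 1 min with varying test concentrations or vehicle, then aggregation was triggered with ADP. The response was followed turbidimetrically. IC50 is the concentration cutting the aggregation response by 50%, averaged from at least two determinations, with average error ±16%.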

[2] = organism: Homo sapiens; assay: Concentration required to reduce ADP-induced platelet aggregation in platelet rich plasma by 50%.; type: functional; how it was run: as §1
[3] = target: Integrin alpha-IIb/beta-3 (Homo sapiens, UniProt P05106+P08514); assay: Inhibition of fibrinogen binding to purified human alpha IIb beta-3 integrin (GP IIb-IIIa); type: protein-complex assay
Chain of Integrin alpha-IIb/beta-3 (P05106 27-788 limits assumed): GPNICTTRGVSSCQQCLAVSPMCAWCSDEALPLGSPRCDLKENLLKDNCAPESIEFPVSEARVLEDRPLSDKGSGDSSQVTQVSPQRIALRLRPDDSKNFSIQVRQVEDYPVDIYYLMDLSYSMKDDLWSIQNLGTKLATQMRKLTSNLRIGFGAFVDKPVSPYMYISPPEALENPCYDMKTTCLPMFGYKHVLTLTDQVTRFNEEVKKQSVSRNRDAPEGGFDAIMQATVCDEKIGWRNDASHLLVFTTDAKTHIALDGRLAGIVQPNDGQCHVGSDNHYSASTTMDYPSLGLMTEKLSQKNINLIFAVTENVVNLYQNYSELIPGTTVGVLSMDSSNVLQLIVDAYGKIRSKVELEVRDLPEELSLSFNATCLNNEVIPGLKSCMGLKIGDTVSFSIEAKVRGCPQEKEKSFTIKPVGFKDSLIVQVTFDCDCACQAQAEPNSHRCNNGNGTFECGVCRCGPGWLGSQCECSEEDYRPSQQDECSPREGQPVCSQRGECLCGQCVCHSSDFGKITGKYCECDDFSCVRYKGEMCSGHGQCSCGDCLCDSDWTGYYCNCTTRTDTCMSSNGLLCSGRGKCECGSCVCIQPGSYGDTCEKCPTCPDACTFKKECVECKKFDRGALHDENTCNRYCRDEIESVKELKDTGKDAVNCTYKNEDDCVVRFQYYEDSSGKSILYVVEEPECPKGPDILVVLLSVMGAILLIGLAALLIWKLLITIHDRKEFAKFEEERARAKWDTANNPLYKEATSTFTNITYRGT
Chain of Integrin alpha-IIb/beta-3 (P08514 32-887 limits assumed): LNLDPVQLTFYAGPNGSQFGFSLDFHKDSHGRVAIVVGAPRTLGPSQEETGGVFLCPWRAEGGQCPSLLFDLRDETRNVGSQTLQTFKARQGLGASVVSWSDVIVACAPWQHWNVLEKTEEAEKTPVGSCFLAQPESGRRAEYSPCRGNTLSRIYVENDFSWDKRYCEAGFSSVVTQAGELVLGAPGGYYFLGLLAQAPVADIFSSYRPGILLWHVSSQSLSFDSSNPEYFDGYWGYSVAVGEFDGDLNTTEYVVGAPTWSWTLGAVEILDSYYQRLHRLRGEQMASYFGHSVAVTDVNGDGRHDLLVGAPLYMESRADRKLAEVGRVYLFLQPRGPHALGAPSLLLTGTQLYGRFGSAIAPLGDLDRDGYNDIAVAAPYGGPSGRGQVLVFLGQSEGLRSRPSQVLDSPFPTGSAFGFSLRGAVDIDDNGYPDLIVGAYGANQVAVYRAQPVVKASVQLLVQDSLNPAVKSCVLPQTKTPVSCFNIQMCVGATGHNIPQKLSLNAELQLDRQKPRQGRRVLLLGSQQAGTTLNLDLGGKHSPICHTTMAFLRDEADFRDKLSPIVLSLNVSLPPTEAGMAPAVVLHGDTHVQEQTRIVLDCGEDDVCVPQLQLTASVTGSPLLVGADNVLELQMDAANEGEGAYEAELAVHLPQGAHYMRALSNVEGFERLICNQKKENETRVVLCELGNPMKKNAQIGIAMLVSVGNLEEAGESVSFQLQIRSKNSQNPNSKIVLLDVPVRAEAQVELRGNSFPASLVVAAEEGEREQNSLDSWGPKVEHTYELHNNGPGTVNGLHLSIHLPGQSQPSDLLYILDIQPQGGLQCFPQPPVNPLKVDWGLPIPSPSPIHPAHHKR
Chain of Integrin alpha-IIb/beta-3 (P08514 891-1039 limits assumed): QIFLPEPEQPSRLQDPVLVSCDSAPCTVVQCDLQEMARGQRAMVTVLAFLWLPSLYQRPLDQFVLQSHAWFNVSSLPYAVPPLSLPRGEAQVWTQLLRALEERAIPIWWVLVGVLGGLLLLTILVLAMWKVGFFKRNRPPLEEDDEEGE

[4] = Cmax (ng /mL) value after oral administration of 10 mg/kg in guinea pig.; type: ADME, organism-based, Cavia porcellus; design: dose 10 mg/kg, route oral; details: in vivo
How it was run: (§2)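 Guinea pigs were fasted overnight and given a single 10 mg/kg oral gavage dose, formulated at 3 mg/mL in 50% poly(ethylene glycol) 300. Blood was drawn under isoflurane anesthesia into 3.8% trisodium citrate (9:1). Plasma was assayed by HPLC. AUC covers the 0-5 h time course, and Cmax is the peak plasma level.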

[5] = AUC (ng h/mL) value after oral administration of 10 mg/kg in guinea pig.; type: ADME, organism-based, Cavia porcellus; design: dose 10 mg/kg, route oral; details: plasma; how it was run: as §2
[6] = AUC(ng h/mL)values after oral administration of 10 mg/kg in guinea pig.; type: ADME, organism-based, Cavia porcellus; design: dose 10 mg/kg, route oral; details: plasma; how it was run: as §2
[7] = Cmax(ng /mL)values after oral administration of 10 mg/kg in guinea pig.; type: ADME, organism-based, Cavia porcellus; design: dose 10 mg/kg, route oral; details: in vivo; how it was run: as §2
[8] = AUC(ng h/mL)values after oral administration of 10 mg/kg in rat.; type: ADME, organism-based; design: dose 10 mg/kg, route oral; details: plasma
How it was run: (§3)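 Rats were fasted overnight and dosed once by oral gavage at 10 mg/kg, in vehicle of 50% poly(ethylene glycol) 300 at 3 mg/mL. Blood was collected under isoflurane into 3.8% trisodium citrate (9:1), and plasma was prepared for HPLC analysis. AUC refers to the sampled time course.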

[9] = Cmax(ng /mL)values after oral administration of 10 mg/kg in rat.; type: ADME, organism-based; design: dose 10 mg/kg, route oral; details: in vivo; how it was run: as §3

Compound: N=C(N)c1ccc(COc2ccc3c(c2)CCC(CC(=O)O)O3)cc1 (stereo unspecified)
IC50 [1]: 2500 nM | IC50 [3]: 39 nM

Compound: N=C(N)c1ccc(COc2ccc3c(c2)CN(CC(=O)O)C3=O)cc1
IC50 [3]: 1200 nM

Compound: N=C(N)c1ccc(C(=O)Nc2ccc3c(c2)CCC(CC(=O)O)C3)cc1 (stereo unspecified)
IC50 [1]: 0.067 µg/mL | IC50 [2]: 190 nM | AUC [6]: 903 ng·h/mL | Cmax [7]: 252 ng/mL

Compound: N=C(N)c1ccc(COc2ccc(C(=O)NCC(=O)O)cc2)cc1
IC50 [3]: 5000 nM

Compound: N=C(N)c1ccc(COc2ccc3c(c2)CC(=O)N(CC(=O)O)C3)cc1
IC50 [3]: 5800 nM

Compound: N=C(N)c1ccc(C(=O)Nc2ccc3c(c2)CCC(CC(=O)O)O3)cc1 (stereo unspecified)
IC50 [1]: 190 nM | IC50 [2]: 0.027 µg/mL | IC50 [3]: 2 nM

Compound: N=C(N)c1ccc(COc2ccc3c(c2)CCCN(CC(=O)O)C3=O)cc1
IC50 [3]: 600 nM

Compound: N=C(N)c1ccc(COc2ccc3c(c2)CCC(CC(=O)O)C3=O)cc1 (stereo unspecified)
IC50 [1]: 450 nM | IC50 [3]: 27 nM

Compound: N=C(N)c1ccc(COc2ccc3c(c2)CCC(CC(=O)O)C3)cc1 (stereo unspecified)
IC50 [1]: 33000 nM | IC50 [3]: 260 nM

Compound: N=C(N)c1ccc(COc2ccc3c(c2)CCN(CC(=O)O)C3)cc1
IC50 [1]: 330 nM

Second part, the compound after the results:

IC50 [1]: 60 nM | IC50 [2]: 0.02 µg/mL
Compound: N=C(N)c1ccc(C(=O)Nc2ccc3c(c2)CCC(CC(=O)O)C3=O)cc1 (stereo unspecified)

IC50 [3]: 4200 nM
Compound: N=C(N)c1ccc(COc2ccc3c(=O)n(CC(=O)O)ccc3c2)cc1

Cmax [4]: 177 ng/mL | AUC [5]: 543 ng·h/mL
Compound: CCOC(=O)Cn1ccc2cc(NC(=O)c3ccc(C(=N)N)cc3)ccc2c1=O

Cmax [4]: 469 ng/mL | AUC [5]: 1580 ng·h/mL
Compound: CCOC(=O)Cc1cc2ccc(NC(=O)c3ccc(C(=N)N)cc3)cc2cn1

AUC [6]: 3700 ng·h/mL | AUC [8]: 15900 ng·h/mL | Cmax [7]: 1170 ng/mL | Cmax [9]: 5060 ng/mL
Compound: CCOC(=O)CC1CCc2cc(NC(=O)c3ccc(C(=N)N)cc3)ccc2C1 (stereo unspecified)

IC50 [1]: 170 nM | IC50 [2]: 0.06 µg/mL
Compound: N=C(N)c1ccc(C(=O)Nc2ccc3c(c2)CCN(CC(=O)O)C3)cc1

AUC [8]: 14800 ng·h/mL | Cmax [9]: 4850 ng/mL
Compound: CCOC(=O)CC1CCc2cc(NC(=O)c3ccc(C(=N)N)cc3)ccc2O1 (stereo unspecified)

AUC [6]: 3990 ng·h/mL | AUC [8]: 11200 ng·h/mL | Cmax [7]: 1150 ng/mL | Cmax [9]: 3630 ng/mL
Compound: CCOC(=O)CC1CCc2cc(NC(=O)c3ccc(C(=N)N)cc3)ccc2C1=O (stereo unspecified)

IC50 [1]: 0.032 µg/mL | IC50 [2]: 90 nM | AUC [6]: 400 ng·h/mL | Cmax [7]: 126 ng/mL
Compound: N=C(N)c1ccc(C(=O)Nc2ccc3c(c2)CCN(CC(=O)O)C3=O)cc1
